In ChEMBL document CHEMBL3872252, “New bithiazolyl hydrazones: Novel synthesis, characterization and antitubercular evaluation” (Bioorg Med Chem Lett, 2017):
In brackets after ≈: the same amount, converted by molar mass.

Experiments:
[1] = Selectivity index, ratio of GI50 for human HCT116 cells to MIC90 for Mycobacterium bovis BCG ATCC 35743 active stage; type: toxicity, cell-based, HCT-116; settings: read-out: Selectivity Index
Outline: (§1)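 Cytotoxicity was measured on human MCF-7, HCT116 and THP-1 cells by MTT assay, with paclitaxel as reference. GI50 is the concentration inhibiting 50% of cell growth. The selectivity index is GI50 for the given cell line divided by MIC90 for the given mycobacterial strain and stage.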

[2] = Selectivity index, ratio of GI50 for human MCF7 cells to MIC90 for Mycobacterium tuberculosis H37Ra ATCC 25177 active stage; type: toxicity, cell-based; settings: read-out: Selectivity Index; outline: as §1
[3] = Selectivity index, ratio of GI50 for human MCF7 cells to MIC90 for Mycobacterium tuberculosis H37Ra ATCC 25177 dormant stage; type: toxicity, cell-based; settings: read-out: Selectivity Index
Outline: (§2)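 Cytotoxicity was measured on human MCF-7, HCT116 and THP-1 cells by MTT assay, with paclitaxel as reference. The selectivity index is GI50 for the given cell line divided by MIC90 for the given mycobacterial strain and stage.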

[4] = Cytotoxicity against human THP1 cells by MTT assay; type: toxicity, cell-based, THP-1; settings: for GI50: THP1 cells; for GI90: thp-1
[5] = Antitubercular activity against Mycobacterium bovis BCG ATCC 35743 active stage measured on day 8 by nitrate reductase based two-fold dilution assay; type: functional, Mycobacterium bovis BCG str. ATCC 35743; settings: Mycobacterium tuberculosis variant bovis BCG, ATCC 35743, 192 h
[6] = test system: Escherichia coli; assay: Growth inhibition of Escherichia coli at 30 ug/ml; type: functional; settings: read-out: GI
[7] = Antitubercular activity against Mycobacterium tuberculosis H37Ra ATCC 25177 active stage infected in human THP1 cells measured on day 8 by nitrate reductase assay; type: functional, THP-1; settings: ATCC 25177, 192 h
[8] = Antitubercular activity against Mycobacterium tuberculosis H37Ra ATCC 25177 dormant stage infected in human THP1 cells measured on day 12 by nitrate reductase assay; type: functional, THP-1; settings: ATCC 25177, 288 h
[9] = test system: Bacillus subtilis; assay: Growth inhibition of Bacillus subtilis at 3 ug/ml; type: functional; settings: read-out: GI
Outline: (§3)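 Screened against Gram-negative E. coli and P. aeruginosa and Gram-positive S. aureus and B. subtilis. Compound was tested at 3 µg/ml, and the read-out is percent growth inhibition.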

[10] = test system: Staphylococcus aureus; assay: Growth inhibition of Staphylococcus aureus at 3 ug/ml; type: functional; settings: read-out: GI; outline: as §3
[11] = test system: Staphylococcus aureus; assay: Growth inhibition of Staphylococcus aureus at 30 ug/ml; type: functional; settings: read-out: GI
[12] = Selectivity index, ratio of GI50 for human HCT116 cells to MIC90 for Mycobacterium tuberculosis H37Ra ATCC 25177 active stage; type: toxicity, cell-based, HCT-116; settings: read-out: Selectivity Index; outline: as §1
[13] = Selectivity index, ratio of GI50 for human THP1 cells to MIC90 for Mycobacterium bovis BCG ATCC 35743 active stage; type: toxicity, cell-based, THP-1; settings: read-out: Selectivity Index; outline: as §1
[14] = test system: Bacillus subtilis; assay: Growth inhibition of Bacillus subtilis at 30 ug/ml; type: functional; settings: read-out: GI
[15] = Antitubercular activity against Mycobacterium bovis BCG ATCC 35743 dormant stage measured on day 12 by nitrate reductase based two-fold dilution assay; type: functional, Mycobacterium bovis BCG str. ATCC 35743; settings: Mycobacterium tuberculosis variant bovis BCG, ATCC 35743, 288 h
[16] = test system: Escherichia coli; assay: Growth inhibition of Escherichia coli at 3 ug/ml; type: functional; settings: read-out: GI; outline: as §3
[17] = Antitubercular activity against Mycobacterium tuberculosis H37Ra ATCC 25177 dormant stage measured on day 12 by XTT reduction menadione based two-fold dilution assay; type: functional; settings: ATCC 25177, 288 h
Outline: (§4)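 M. tuberculosis H37Ra ATCC 25177 was exposed to 0.7–100 μg/mL in two-fold steps (0.7, 1.5, 3.1 … 100). Active stage was read after 8 days and dormant stage after 12 days of incubation. Inhibition was read by XTT reduction menadione assay (XRMA), absorbance 470 nm. MIC90 is the concentration giving ≥90% inhibition (µg/mL).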

[18] = test system: Bacillus subtilis; assay: Growth inhibition of Bacillus subtilis at 10 ug/ml; type: functional; settings: read-out: GI
[19] = Selectivity index, ratio of GI50 for human THP1 cells to MIC90 for Mycobacterium bovis BCG ATCC 35743 dormant stage; type: toxicity, cell-based, THP-1; settings: read-out: Selectivity Index; outline: as §2
[20] = Cytotoxicity against human HCT116 cells by MTT assay; type: toxicity, cell-based, HCT-116; settings: for GI50: HCT116 cells; for GI90: hct-116
[21] = Cytotoxicity against human MCF7 cells by MTT assay; type: toxicity, cell-based; settings: for GI50: MCF7 cells; for GI90: mcf7
[22] = test system: Pseudomonas aeruginosa; assay: Growth inhibition of Pseudomonas aeruginosa at 3 ug/ml; type: functional; settings: read-out: GI; outline: as §3
[23] = Selectivity index, ratio of GI50 for human THP1 cells to MIC90 for Mycobacterium tuberculosis H37Ra ATCC 25177 dormant stage; type: toxicity, cell-based, THP-1; settings: read-out: Selectivity Index; outline: as §2
[24] = test system: Staphylococcus aureus; assay: Growth inhibition of Staphylococcus aureus at 10 ug/ml; type: functional; settings: read-out: GI
[25] = test system: Escherichia coli; assay: Growth inhibition of Escherichia coli at 10 ug/ml; type: functional; settings: read-out: GI
[26] = Selectivity index, ratio of GI50 for human HCT116 cells to MIC90 for Mycobacterium tuberculosis H37Ra ATCC 25177 dormant stage; type: toxicity, cell-based, HCT-116; settings: read-out: Selectivity Index; outline: as §2
[27] = Selectivity index, ratio of GI50 for human THP1 cells to MIC90 for Mycobacterium tuberculosis H37Ra ATCC 25177 active stage; type: toxicity, cell-based, THP-1; settings: read-out: Selectivity Index; outline: as §1
[28] = Selectivity index, ratio of GI50 for human MCF7 cells to MIC90 for Mycobacterium bovis BCG ATCC 35743 dormant stage; type: toxicity, cell-based; settings: read-out: Selectivity Index; outline: as §2
[29] = test system: Pseudomonas aeruginosa; assay: Growth inhibition of Pseudomonas aeruginosa at 10 ug/ml; type: functional; settings: read-out: GI
[30] = Selectivity index, ratio of GI50 for human HCT116 cells to MIC90 for Mycobacterium bovis BCG ATCC 35743 dormant stage; type: toxicity, cell-based, HCT-116; settings: read-out: Selectivity Index; outline: as §2
[31] = Antitubercular activity against Mycobacterium tuberculosis H37Ra ATCC 25177 active stage measured on day 8 by XTT reduction menadione based two-fold dilution assay; type: functional; settings: ATCC 25177, 192 h; outline: as §4
[32] = test system: Pseudomonas aeruginosa; assay: Growth inhibition of Pseudomonas aeruginosa at 30 ug/ml; type: functional; settings: read-out: GI
[33] = Selectivity index, ratio of GI50 for human MCF7 cells to MIC90 for Mycobacterium bovis BCG ATCC 35743 active stage; type: toxicity, cell-based; settings: read-out: Selectivity Index; outline: as §1

Structure (SMILES): C/C(=N\Nc1nc(-c2ccc(F)cc2)cs1)c1sc(C)nc1C
- selectivity ratio [1]: 11
- selectivity ratio [2]: 4
- selectivity ratio [3]: 2
- GI50 [4]: > 100 µg/mL
- GI90 [4]: > 100 µg/mL
- IC50 [5]: 6 µg/mL (≈ 17.3 µM)
- MIC90 [5]: 9.29 µg/mL (≈ 26.8 µM)
- inhibition of growth at 30 µg/mL [6]: 84.3%
- MIC90 [7]: 57 µg/mL (≈ 165 µM)
- MIC90 [8]: 44.3 µg/mL (≈ 128 µM)
- inhibition of growth at 3 µg/mL [9]: 58.6%
- inhibition of growth at 3 µg/mL [10]: 61.6%
- inhibition of growth at 30 µg/mL [11]: 83.5%
- selectivity ratio [12]: 4
- selectivity ratio [13]: 11
- inhibition of growth at 30 µg/mL [14]: 82.2%
- IC50 [15]: 6.04 µg/mL (≈ 17.4 µM)
- MIC90 [15]: 10.4 µg/mL (≈ 30.1 µM)
- inhibition of growth at 3 µg/mL [16]: 64%
- IC50 [17]: 2.04 µg/mL (≈ 5.89 µM)
- MIC90 [17]: 53.8 µg/mL (≈ 155 µM)
- inhibition of growth at 10 µg/mL [18]: 74.1%
- selectivity ratio [19]: 10
- GI50 [20]: > 100 µg/mL
- GI90 [20]: > 100 µg/mL
- GI50 [21]: > 100 µg/mL
- GI90 [21]: > 100 µg/mL
- inhibition of growth at 3 µg/mL [22]: 62%
- selectivity ratio [23]: 2
- inhibition of growth at 10 µg/mL [24]: 75.9%
- inhibition of growth at 10 µg/mL [25]: 77.3%
- selectivity ratio [26]: 2
- selectivity ratio [27]: 4
- selectivity ratio [28]: 10
- inhibition of growth at 10 µg/mL [29]: 76.8%
- selectivity ratio [30]: 10
- IC50 [31]: 2.67 µg/mL (≈ 7.71 µM)
- MIC90 [31]: 25.3 µg/mL (≈ 72.9 µM)
- inhibition of growth at 30 µg/mL [32]: 81.7%
- selectivity ratio [33]: 11

Structure (SMILES): COc1ccc(-c2csc(N/N=C(\C)c3sc(C)nc3C)n2)cc1
- selectivity ratio [1]: 1
- selectivity ratio [2]: 1
- selectivity ratio [3]: 5
- GI50 [4]: > 100 µg/mL
- GI90 [4]: > 100 µg/mL
- IC50 [5]: 7.37 µg/mL (≈ 20.6 µM)
- MIC90 [5]: 67.3 µg/mL (≈ 188 µM)
- inhibition of growth at 30 µg/mL [6]: 69.2%
- MIC90 [7]: 48.2 µg/mL (≈ 135 µM)
- MIC90 [8]: 46.2 µg/mL (≈ 129 µM)
- inhibition of growth at 3 µg/mL [9]: 70.7%
- inhibition of growth at 3 µg/mL [10]: 72.8%
- inhibition of growth at 30 µg/mL [11]: 67.2%
- selectivity ratio [12]: 1
- selectivity ratio [13]: 1
- inhibition of growth at 30 µg/mL [14]: 64.7%
- IC50 [15]: 8.41 µg/mL (≈ 23.5 µM)
- MIC90 [15]: 24 µg/mL (≈ 67.1 µM)
- inhibition of growth at 3 µg/mL [16]: 74.4%
- IC50 [17]: 1.24 µg/mL (≈ 3.46 µM)
- MIC90 [17]: 20.5 µg/mL (≈ 57.2 µM)
- inhibition of growth at 10 µg/mL [18]: 70.6%
- selectivity ratio [19]: 12
- GI50 [20]: > 100 µg/mL
- GI90 [20]: > 100 µg/mL
- GI50 [21]: > 100 µg/mL
- GI90 [21]: > 100 µg/mL
- inhibition of growth at 3 µg/mL [22]: 73.6%
- selectivity ratio [23]: 5
- inhibition of growth at 10 µg/mL [24]: 72.7%
- inhibition of growth at 10 µg/mL [25]: 74.3%
- selectivity ratio [26]: 5
- selectivity ratio [27]: 1
- selectivity ratio [28]: 12
- inhibition of growth at 10 µg/mL [29]: 73.5%
- selectivity ratio [30]: 12
- IC50 [31]: 0.88 µg/mL (≈ 2.45 µM)
- MIC90 [31]: 74.1 µg/mL (≈ 207 µM)
- inhibition of growth at 30 µg/mL [32]: 67.8%
- selectivity ratio [33]: 1
